# Test results: paper PMC12444810 (Chemmedchem, 2025)
# Non-standard residues stand in square brackets, D forms with d. Residues, ends and D or L forms follow the SMILES beside them. *: point of attachment. Phe(4-F) = N[C@@H](Cc1ccc(F)cc1)C(=O)O; Cbz = O=C(OCc1ccccc1)*
# Tests used:
# Vero/SLAM cells = experiment: CCK-8 cytotoxicity assay; assay type: cell-based; conditions: CCK-8 assay, 100 µM, 24 h; result in words
# [1] = PAMPA passive membrane permeability; assay type: in vitro ADME; conditions: for passive membrane permeability, in words: 10 µM, 13 h incubation, triplicate
# MeV‐F [2] = conditions: cited from earlier work; for IC50: reported value
# [3] = test system: EGFP‐recombinant MeV (MeV‐EGFP); experiment: Viral entry inhibition assay; assay type: cell-based, measles virus; conditions: ratio of IC50 values in the viral entry inhibition assay
# Outline: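 Vero/hSLAM cells were infected with EGFP‑recombinant MeV in the presence of test compound for 1 h. Virus medium was removed and cells were kept 48 h in medium containing 100 µM of the parent fusion‑inhibitor peptide. Fluorescent infected cells were counted to give IC50, in triplicate. The ratio is taken against the parent peptide's IC50, measured under the same conditions.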
# MeV‐F [4] = molecular target: T1, MeV‐F (Measles virus, UniProt Q786F3); experiment: Cell-to-cell fusion assay; assay type: cell-based; conditions: 0.5 µM peptide, triplicate (Figure S2)
# T1 sequence (Q786F3 113-550 limits assumed): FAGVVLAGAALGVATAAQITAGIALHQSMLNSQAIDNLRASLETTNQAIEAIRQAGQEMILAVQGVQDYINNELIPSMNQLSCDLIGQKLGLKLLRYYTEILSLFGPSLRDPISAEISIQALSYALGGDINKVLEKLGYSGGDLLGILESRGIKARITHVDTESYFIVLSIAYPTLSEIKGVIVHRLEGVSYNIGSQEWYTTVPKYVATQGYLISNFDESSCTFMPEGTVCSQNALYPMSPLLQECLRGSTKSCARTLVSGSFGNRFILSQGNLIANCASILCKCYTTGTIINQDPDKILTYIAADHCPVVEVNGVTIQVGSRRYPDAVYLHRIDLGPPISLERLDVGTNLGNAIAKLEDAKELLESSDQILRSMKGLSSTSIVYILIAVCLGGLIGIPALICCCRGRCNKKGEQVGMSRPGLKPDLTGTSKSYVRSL
# T1 sequence (Q786F3 24-112 limits assumed): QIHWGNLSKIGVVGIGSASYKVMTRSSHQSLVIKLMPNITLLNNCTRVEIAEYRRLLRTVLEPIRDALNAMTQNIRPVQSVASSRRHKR
# Outline: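 Vero cells stably expressing human SLAM were transfected with plasmids encoding MeV‑F, MeV‑H and EGFP, then incubated with test compound for 24 h. Syncytium formation was judged by EGFP fluorescence imaging. Controls were cells without peptide and cells transfected with EGFP plasmid alone. Run in triplicate.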
# [5] = test system: fusion protein of canine distemper virus; conditions: cited from earlier work
Compound,cytotoxicity to Vero/SLAM cells (Vero/SLAM cells),"passive membrane permeability, in words [1]",IC50 (MeV‐F [2]) [nM],enhancement in inhibitory activity compared to FIP [3] [fold],"inhibition of syncytia formation, comparison of the two compounds (MeV‐F [4])","Papp at 13 h, 10 µM [1] [×10⁻⁶ cm/s]",inhibitory activity compared to the original FIP (MeV‐F [2]; authors' previous study),inhibition of canine distemper virus fusion protein [5]
N=C(N)NCCC[C@@H](NC(=O)[C@H](Cc1ccccc1)NC(=O)[C@@H](Cc1ccccc1)NC(=O)OCc1ccccc1)C(N)=O [FIP‐G3r‐NH2] (Cbz-[dF]-Phe-[dR]-NH2),did not exhibit cytotoxicity,did not passively permeate the lipid membrane,210,,,,,
NC(=O)CNC(=O)[C@H](Cc1ccc(F)cc1)NC(=O)[C@@H](Cc1ccccc1)NC(=O)OCc1ccccc1 [FIP‐F2pF‐NH2] (Cbz-[dF]-[Phe(4-F)]-Gly-NH2),did not exhibit cytotoxicity,,,23,stronger inhibitor than FIP‐ZoF‐NH2,1.4 ± 0.1,,
NC(=O)CNC(=O)[C@H](Cc1ccccc1)NC(=O)[C@@H](Cc1ccccc1)NC(=O)OCc1ccccc1 [FIP‐NH2] (Cbz-[dF]-Phe-Gly-NH2),,,,,,1.2 ± 0.2,slight improvement in inhibitory activity,
O=C(O)CNC(=O)[C@H](Cc1ccccc1)NC(=O)[C@@H](Cc1ccccc1)NC(=O)OCc1ccccc1 [FIP] (Cbz-[dF]-Phe-Gly-OH),did not exhibit cytotoxicity,negligible level of permeability,1300,,,,,does not inhibit
